Measured values published in ChEMBL document CHEMBL1127055, “Pyrrolo[1,2-a]benzimidazole-based aziridinyl quinones. A new class of DNA cleaving agent exhibiting G and A base specificity” (1993).

How the values were obtained:
Assay type in all cases: functional, Homo sapiens
[1] = tested on: 786-0; assay: Tested for cytotoxic activity against renal cancer 786-0 cell line
Summary of the method: (§1)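 Screened in a panel of 60 human cancer cell lines. The read-out was LC50, the concentration needed for 50% cell kill. Values were reported as log LC50 in a mean graph and plotted against the log of the panel mean LC50.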

[2] = tested on: A549; assay: Tested for cytotoxic activity against non-small cell lung cancer A549/ATCC cell line; summary of the method: as §1
[3] = tested on: ACHN; assay: Tested for cytotoxic activity against renal cancer ACHN cell line; summary of the method: as §1
[4] = tested on: EKVX; assay: Tested for cytotoxic activity against non-small cell lung cancer […] cell line; summary of the method: as §1
[5] = tested on: CAKI-1; assay: Tested for cytotoxic activity against renal cancer CAKI-1 cell line; summary of the method: as §1
[6] = tested on: CCRF-CEM; assay: Tested for cytotoxic activity against leukemia CCRF-CEM cell line; summary of the method: as §1
[7] = tested on: COLO 205; assay: Tested for cytotoxic activity against colon cancer COLO 205 cell line; summary of the method: as §1
[8] = tested on: DLD-1; assay: Tested for cytotoxic activity against colon cancer DLD-1 cell line; summary of the method: as §1
[9] = tested on: DMS-114; assay: Tested for cytotoxic activity against small cell lung cancer DMS114 cell line; summary of the method: as §1
[10] = tested on: HOP-62; assay: Tested for cytotoxic activity against non-small cell lung cancer HOP-62 cell line; summary of the method: as §1
[11] = tested on: HOP-18; assay: Tested for cytotoxic activity against non-small cell lung cancer HOP-18 cell line; summary of the method: as §1
[12] = tested on: HOP-92; assay: Tested for cytotoxic activity against non-small cell lung cancer HOP92 cell line; summary of the method: as §1
[13] = tested on: IGROV-1; assay: Tested for cytotoxic activity against ovarian cancer IGROVI cell line; summary of the method: as §1
[14] = tested on: K562; assay: Tested for cytotoxic activity against leukemia K-562 cell line; summary of the method: as §1
[15] = tested on: KM12; assay: Tested for cytotoxic activity against colon cancer KM-12 cell line; summary of the method: as §1
[16] = tested on: M19-MEL; assay: Tested for cytotoxic activity against melanoma M19-MEL cell line; summary of the method: as §1
[17] = tested on: KM-20L2; assay: Tested for cytotoxic activity against colon cancer KM20L2 cell line; summary of the method: as §1
[18] = tested on: M14; assay: Tested for cytotoxic activity against melanoma M14 cell line; summary of the method: as §1
[19] = tested on: LXFL 529; assay: Tested for cytotoxic activity against non-small cell lung cancer LXFL-529L cell line; summary of the method: as §1
[20] = tested on: Malme-3M; assay: Tested for cytotoxic activity against melanoma MALME-3M cell line; summary of the method: as §1
[21] = tested on: MOLT-4; assay: Tested for cytotoxic activity against leukemia MOLT-4 cell line; summary of the method: as §1
[22] = tested on: NCI-H522; assay: Tested for cytotoxic activity against non-small cell lung cancer NCI-H522 cell line; summary of the method: as §1
[23] = tested on: NCI-H322M; assay: Tested for cytotoxic activity against non-small cell lung cancer NCI-H322M cell line; summary of the method: as §1
[24] = tested on: NCI-H226; assay: Tested for cytotoxic activity against non-small cell lung cancer NCI-H226 cell line; summary of the method: as §1
[25] = tested on: OVCAR-8; assay: Tested for cytotoxic activity against ovarian cancer OVCAR-8 cell line; summary of the method: as §1
[26] = tested on: OVCAR-4; assay: Tested for cytotoxic activity against ovarian cancer OVCAR-4 cell line; summary of the method: as §1
[27] = tested on: NCI-H23; assay: Tested for cytotoxic activity against non-small cell lung cancer NCI-H23 cell line; summary of the method: as §1
[28] = tested on: OVCAR-5; assay: Tested for cytotoxic activity against ovarian cancer OVCAR-5 cell line; summary of the method: as §1
[29] = tested on: OVCAR-3; assay: Tested for cytotoxic activity against ovarian cancer OVCAR -3 cell line; summary of the method: as §1
[30] = tested on: RXF 393; assay: Tested for cytotoxic activity against renal cancer RXF-393 cell line; summary of the method: as §1
[31] = tested on: SNB-78; assay: Tested for cytotoxic activity against CNS cancer SNB-78 cell line; summary of the method: as §1
[32] = tested on: SK-MEL-2; assay: Tested for cytotoxic activity against melanoma SK-MEL-2 cell line; summary of the method: as §1
[33] = tested on: SW-620; assay: Tested for cytotoxic activity against colon cancer SW-620 cell line; summary of the method: as §1
[34] = tested on: SN12C; assay: Tested for cytotoxic activity against renal cancer SN12C cell line; summary of the method: as §1
[35] = tested on: SNB-19; assay: Tested for cytotoxic activity against CNS cancer SNB-19 cell line; summary of the method: as §1
[36] = tested on: SF-268; assay: Tested for cytotoxic activity against CNS cancer […] cell line; summary of the method: as §1
[37] = tested on: SF-295; assay: Tested for cytotoxic activity against CNS cancer SF-295 cell line; summary of the method: as §1
[38] = tested on: SF-539; assay: Tested for cytotoxic activity against CNS cancer […] cell line; summary of the method: as §1
[39] = tested on: SNB-75; assay: Tested for cytotoxic activity against CNS cancer SNB-75 cell line; summary of the method: as §1
[40] = tested on: SK-OV-3; assay: Tested for cytotoxic activity against ovarian cancer SK-OV-3 cell line; summary of the method: as §1
[41] = tested on: SK-MEL-28; assay: Tested for cytotoxic activity against melanoma SK-MEL-28; summary of the method: as §1
[42] = tested on: SK-MEL-5; assay: Tested for cytotoxic activity against melanoma SK-MEL-5 cell line; summary of the method: as §1
[43] = tested on: TK-10; assay: Tested for cytotoxic activity against renal cancer TK-10 cell line; summary of the method: as §1
[44] = tested on: UO-31; assay: Tested for cytotoxic activity against renal cancer UO-31 cell line; summary of the method: as §1
[45] = tested on: U-251; assay: Tested for cytotoxic activity against CNS cancer U251 cell line; summary of the method: as §1
[46] = tested on: UACC-62; assay: Tested for cytotoxic activity against melanoma UACC-62 cell line; summary of the method: as §1
[47] = tested on: XF498; assay: Tested for cytotoxic activity against CNS cancer XF498 cell line; summary of the method: as §1
[48] = tested on: UACC-257; assay: Tested for cytotoxic activity against melanoma UACC-257 cell line; summary of the method: as §1
[49] = tested on: LOX IMVI; assay: Tested for cytotoxic activity against melanoma […] cell line; summary of the method: as §1
[50] = tested on: HT-29; assay: Tested for cytotoxic activity against colon cancer HT-29 cell line; summary of the method: as §1

In the case of `CC(=O)OC1CCn2c1nc1c2C(=O)C(C)=C(N2CC2)C1=O` (stereo not given), the LC50 [1] is reported as 7.36, the LC50 [2] is reported as 5.44 and the LC50 [3] is reported as 6.53. The LC50 [4] was 6.55, the LC50 [5] was 5.53 and the LC50 [6] was greater than 4. It also gave an LC50 [7] of 4.82, an LC50 [8] of 7.66 and an LC50 [9] greater than 4. For the same molecule, the LC50 [10] was less than 8, the LC50 [11] was 6.64 and the LC50 [12] was 5.14. The LC50 [13] was 5.85, the LC50 [14] was greater than 4 and the LC50 [15] was 7.02. For the same molecule, the LC50 [16] was 5.12, the LC50 [17] was 6.64 and the LC50 [18] was less than 8. For the same molecule, the LC50 [19] was 7.33, the LC50 [20] was 7.26 and the LC50 [21] was greater than 4. For the same molecule, the LC50 [22] was less than 8, the LC50 [23] was 6.63 and the LC50 [24] was 7.09. It also gave an LC50 [25] of 7.09, an LC50 [26] of 7.19 and an LC50 [27] of less than 8. It also gave an LC50 [28] of 6.53, an LC50 [29] of 6.34 and an LC50 [30] of less than 8. For the same molecule, the LC50 [31] was 5.39, the LC50 [32] was 7.61 and the LC50 [33] was 6.22. For the same molecule, the LC50 [34] was 7.12, the LC50 [35] was 6.54 and the LC50 [36] was 5.67. The LC50 [37] was 6.47, the LC50 [38] was 7.89 and the LC50 [39] was 7.56. For the same molecule, the LC50 [40] was 6.36, the LC50 [41] was 7.59 and the LC50 [42] was less than 8. It also gave an LC50 [43] of 6.06, an LC50 [44] of less than 8 and an LC50 [45] of 6.53. The LC50 [46] was less than 8, the LC50 [47] was 7.09 and the LC50 [48] was 6.71. The LC50 [49] was less than 8 and the LC50 [50] was 6.03.
